The target of test [1] is T1, Protease (Human immunodeficiency virus 1, UniProt Q9YQ12). Description: Inhibition of purified HIV-1 protease using [Arg-Glu(EDANS)-Ser-Gin-Asn-Tyr-Ile-Val-Gin-Lys(dabcyl)-Arg) as fluorogenic substrate at 0.08 ng/ml by fluorescence assay.
Test [2] has as its target T1, Protease. Briefly: Inhibition of purified HIV-1 protease using [Arg-Glu(EDANS)-Ser-Gin-Asn-Tyr-Ile-Val-Gin-Lys(dabcyl)-Arg) as fluorogenic substrate at 2 ng/ml by fluorescence assay.
Test [3] has as its target T1, Protease. Briefly: Inhibition of purified HIV-1 protease using [Arg-Glu(EDANS)-Ser-Gin-Asn-Tyr-Ile-Val-Gin-Lys(dabcyl)-Arg) as fluorogenic substrate by fluorescence assay. In short, it runs like this: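 Wild-type HIV-1 protease, cloned, expressed in Escherichia coli and purified. Inhibitors dissolved in DMSO and diluted. Incubation at 30 °C in 0.1 M sodium acetate, 1 M NaCl, 1 mM DTT, 1 mM EDTA, 3% DMSO, pH 5.0, with the EDANS/dabcyl fluorogenic peptide substrate. Cleavage read by fluorescence in a microplate reader.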

Test [4] deals with T1, Protease. Briefly: Inhibition of purified HIV-1 protease using [Arg-Glu(EDANS)-Ser-Gin-Asn-Tyr-Ile-Val-Gin-Lys(dabcyl)-Arg) as fluorogenic substrate at 50 ng/ml by fluorescence assay.
Test [5] concerns the target T1, Protease. Description: Inhibition of purified HIV-1 protease using [Arg-Glu(EDANS)-Ser-Gin-Asn-Tyr-Ile-Val-Gin-Lys(dabcyl)-Arg) as fluorogenic substrate at 0.4 ng/ml by fluorescence assay.
Test [6] has as its target T1, Protease. Briefly: Inhibition of purified HIV-1 protease using [Arg-Glu(EDANS)-Ser-Gin-Asn-Tyr-Ile-Val-Gin-Lys(dabcyl)-Arg) as fluorogenic substrate at 10 ng/ml by fluorescence assay.
For test [7], the target named is Protease (Human immunodeficiency virus 1) (UniProt Q9YQ12). Description: Inhibition of purified HIV-1 protease using [Arg-Glu(EDANS)-Ser-Gin-Asn-Tyr-Ile-Val-Gin-Lys(dabcyl)-Arg) as fluorogenic substrate at 10 nM by fluorescence assay.
Chain of Protease (Human immunodeficiency virus 1) (Q9YQ12 as listed by the source): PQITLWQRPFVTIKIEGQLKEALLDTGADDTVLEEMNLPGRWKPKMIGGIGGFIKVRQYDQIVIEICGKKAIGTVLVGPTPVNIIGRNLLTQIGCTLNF

SMILES strings stand for the structures.

T1 sequence (Q9YQ12 whole entry): as the sequence (Q9YQ12 as listed by the source) above

With `CC(C)CN(C[C@@H](O)[C@H](Cc1ccccc1)NC(=O)O[C@H]1CO[C@H]2[C@@H]1OC[C@H]2O)S(=O)(=O)c1ccc(N)cc1`, the Inhibition (commonly the change of the read-out against control, counted positive when it falls) at Protease [1] turned out to be 33.7%; on Protease [2] it was 80.7%; at Protease [4], 98.3%; at Protease [5], 57.7%; at Protease [6], 95.4%. Moreover, on Protease [3], the IC50 (usually the point on the concentration scale where inhibition reaches its midpoint) was 0.43 nM.

On to `COc1ccc(S(=O)(=O)N(CC(C)C)C[C@@H](O)[C@H](Cc2ccccc2)NC(=O)O[C@H]2CO[C@H]3[C@@H]2OC[C@H]3OC)cc1`, for which the Inhibition on Protease [1] amounted to 53.7%; at Protease [2], 93.5%; on Protease [4], 96.2%; on Protease [5] it was 83.2%; on Protease [6], 102%. The compound also came in with an IC50 on Protease [3] of 0.05 nM.

For the compound `COc1ccc(S(=O)(=O)N(CC(C)C)C[C@@H](O)[C@H](Cc2ccccc2)NC(=O)O[C@H]2CO[C@H]3[C@@H]2OC[C@H]3O)cc1`, the Inhibition on Protease [1] turned out to be 51.4%; on Protease [2] it was 99.5%; at Protease [4], 97.2%; on Protease [5], 74.2%; at Protease [6], 98%. In addition, half-maximal inhibition on Protease [3] (IC50) was put at 0.1 nM.

In the case of `CC(C)CN(C[C@@H](O)[C@H](Cc1ccccc1)NC(=O)O[C@H]1CO[C@H]2[C@@H]1OC[C@H]2O[N+](=O)[O-])S(=O)(=O)c1ccc(N)cc1`, the Inhibition on Protease [1] worked out at 47.2%; at Protease [2] it was 94.2%; at Protease [4], 94.7%; on Protease [5], 75.7%; on Protease [6] it was 98.6%. In addition, it took 0.12 nM to reach half-maximal inhibition at Protease [3] (IC50).

For `COc1ccc(S(=O)(=O)N(CC(C)C)C[C@@H](O)[C@H](Cc2ccccc2)NC(=O)O[C@H]2CO[C@H]3[C@@H]2OC[C@H]3O[N+](=O)[O-])cc1`, the Inhibition at Protease [1] turned out to be 53.7%; on Protease [2], 93.1%; on Protease [4], 93.1%; at Protease [5] it was 62.6%; at Protease [6], 100%. At Protease [3], this compound registered an IC50 of 0.11 nM.

As for `CO[C@@H]1CO[C@H]2[C@@H]1OC[C@@H]2OC(=O)N[C@@H](Cc1ccccc1)[C@H](O)CN(CC(C)C)S(=O)(=O)c1ccc(N)cc1`, the Inhibition at Protease [1] stood at 40.6%; at Protease [2], 103%; on Protease [4], 97%; on Protease [5] it was 59.6%; at Protease [6] it was 100%. Further, half-maximal inhibition at Protease [3] (IC50) was put at 0.36 nM.

As to `CC(C)(C)NC(=O)[C@@H]1CN(Cc2cccnc2)CCN1C[C@@H](O)C[C@@H](Cc1ccccc1)C(=O)N[C@H]1c2ccccc2C[C@H]1O`, the inhibition – broadly, how much of the control response was suppressed – in test [7] was 96.9%.
